This note sets out measurements from the RNAGym collection of RNA variant scans (doi:10.1038/nmeth.2970).

B1: GFP aptamer (parent)
chain: GCUUCUGGACUGCGAUGGGAGCACGAAACGUCGUGGCGCAAUUGGGUGGGGAAAGUCCUUAAAAGAGGGCCACCACAGAAGC
B2: NELF-E aptamer (parent)
chain: CCCAACGACUGCCGAGCGAGAUUACGCUUGAGCGCCCCACUGAGGAUGCCCACGGGCGAUUGGGGCACGG

The variants in the first data set derive from B1. The data set can be described thus: HiTS-RAP. Particulars: with EGFP. In a few lines: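 Aptamer DNA templates carrying a T7 promoter and ter site were sequenced on an Illumina GAIIx flowcell, then transcribed in situ by T7 RNA polymerase and halted by GST-Tus (30 minutes, 37°C). Clusters were imaged after 30-minute room-temperature equilibration with EGFP-mOrange at 0.04 nM to 625 nM in fivefold steps. Intensities were decay-corrected, normalised to sequencing intensity and averaged per sequence. Kd came from weighted Hill fits per lane, geometrically averaged over three lanes, with non-rising sequences set to 125 nM.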
For orientation: Kd means the free concentration of one partner at which half of the binding sites on the other are occupied at equilibrium, for simple one-to-one binding. As for G8C, the Kd was determined as 61.5 nM.

Take A20G A26G: the Kd was 7.96 nM.

On to C10U C32U, for which the equilibrium dissociation constant (Kd) worked out at 6.54 nM.

On to C10U A27G, for which the Kd amounted to 3.1 nM.

With U6A, the dissociation constant (Kd) came out at 8.81 nM.

Regarding U6G, the Kd was 7.45 nM.

Turning to U6C, the dissociation constant (Kd) turned out to be 8.4 nM.

C10G A20G: the Kd was 4.36 nM.

In the case of G25A A26G, the Kd came to 6.06 nM.

In the next data set the parent is B2. The experiment in a line: HiTS-RAP. Particulars: with NELF-E (Drosophila). The procedure, abridged:
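Kd came from weighted Hill fits to the first binding curve, with intensities normalised to sequencing intensity and averaged per sequence, keeping only fits whose variance was below 1,000,000. That curve was imaged on an Illumina GAIIx flowcell, where sequenced aptamer DNA templates with a T7 promoter and ter site had been transcribed in situ by T7 RNA polymerase and halted by GST-Tus (30 minutes, 37°C). Before each image, clusters equilibrated for 30 minutes at room temperature with NELF-E-mOrange at 0.064 to 1000 nM in HEPES binding buffer.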
On to G54A C66U, for which the Kd is 16.9 nM.

On to G54A G55A, for which the dissociation constant (Kd) was determined as 26.2 nM.

On to A46U, for which the Kd turned out to be 63.2 nM.

In the case of A46G, the Kd was 26.5 nM.

For A46C, the dissociation constant Kd was found to be 9.89 nM.

With G55A A67U, the equilibrium dissociation constant (Kd) was determined as 11.2 nM.

With U61C A67G, the Kd came to 68.2 nM.

In the case of G64A, the Kd was 7.74 nM.

In the case of G64U, the Kd turned out to be 7.29 nM.

For G64C, the Kd is 7.73 nM.

With U41G G65U, the Kd worked out at 6 nM.

With U41G G65A, the equilibrium dissociation constant (Kd) is 6.9 nM.

A43G A67U: the dissociation constant (Kd) was found to be 23.5 nM.

Take G56U: the equilibrium dissociation constant (Kd) came out at 5.3 nM.

As for G56A, the equilibrium dissociation constant (Kd) stood at 10.3 nM.

With G56C, the Kd came to 37.4 nM.

C53G G54U: the Kd worked out at 4.24 nM.

On to A43G A59G, for which the equilibrium dissociation constant (Kd) stood at 69 nM.

Consider G64A A67G, for which the Kd was 4.84 nM.

As for G64A A67U, the equilibrium dissociation constant (Kd) turned out to be 35.5 nM.

Consider A52U U61A, for which the Kd came to 90.9 nM.

For G45U A46G, the dissociation constant (Kd) is 5.32 nM.

C51G: the dissociation constant Kd stood at 4.48 nM.

Regarding C51A, the Kd is 8.65 nM.

As to C51U, the Kd turned out to be 6.66 nM.

For C51U C66U, the Kd is 7.21 nM.

Take C68U: the equilibrium dissociation constant (Kd) was determined as 4.59 nM.

As to C68G, the dissociation constant (Kd) stood at 4.57 nM.

Take C68A: the equilibrium dissociation constant (Kd) came to 5.29 nM.

In the case of A67C, the Kd was found to be 4.99 nM.

As for A67G, the Kd is 5.33 nM.

Take A67U: the Kd was 6.41 nM.

For the variant G48U C49G, the Kd was found to be 5.14 nM.

Consider G58U A59G, for which the dissociation constant (Kd) stood at 5.09 nM.

For the variant A52U, the Kd stood at 15.4 nM.

With A52C, the Kd is 5.64 nM.

For the variant A52G, the Kd came out at 4.24 nM.

U61A A67U: the Kd stood at 49.7 nM.

As for U61A A67G, the Kd came to 27.4 nM.

Take A59G: the Kd was 47.9 nM.

Regarding A59C, the Kd is 110 nM.

Take A59U: the dissociation constant (Kd) was 72.2 nM.

Turning to U41G U47G, the dissociation constant Kd is 7.59 nM.

For U60C, the dissociation constant Kd was determined as 9.28 nM.

Regarding U60A, the Kd turned out to be 9.5 nM.

On to U60G, for which the dissociation constant (Kd) is 5.2 nM.

As to A43U A67U, the Kd is 37.1 nM.

Turning to G63C, the Kd is 33.8 nM.

Turning to G63U, the Kd was 10.3 nM.

As to G63A, the dissociation constant (Kd) was 12.8 nM.

For G55C, the Kd worked out at 7.14 nM.

Regarding G55U, the Kd is 6.36 nM.

G55A: the Kd is 7.36 nM.

As to G63U G65U, the Kd is 5.32 nM.

U47G G48U: the Kd stood at 6.17 nM.

A52U C66U: the Kd is 15.1 nM.

Turning to G54A A59G, the equilibrium dissociation constant (Kd) stood at 73.6 nM.

As for U61G G62U, the Kd amounted to 5.22 nM.

Take A52U G63U: the dissociation constant Kd is 42.2 nM.

As to A52U G63A, the Kd came to 50.8 nM.

On to A46G A67G, for which the dissociation constant (Kd) came out at 36.2 nM.

For U41G C53U, the Kd came out at 3.62 nM.

As for A46U U47G, the Kd was 5.55 nM.

Consider U41G G62A, for which the dissociation constant (Kd) is 19.9 nM.

For the variant U61G, the equilibrium dissociation constant (Kd) was 7.54 nM.

Turning to U61C, the Kd was 63.7 nM.

In the case of U61A, the Kd was found to be 28.4 nM.

As for G65U, the Kd is 6.03 nM.

Regarding G65C, the dissociation constant Kd stood at 14 nM.

For the variant G65A, the dissociation constant (Kd) is 4.39 nM.

For G55A G65U, the Kd was determined as 6.71 nM.

With U47A A67G, the dissociation constant (Kd) worked out at 12 nM.

Regarding U47A A67U, the Kd was 10.5 nM.

With G44U, the dissociation constant Kd stood at 7.32 nM.

As to G44A, the Kd was found to be 42.3 nM.

Turning to G44C, the Kd came out at 27.5 nM.

For the variant A43C, the dissociation constant (Kd) was found to be 76 nM.

As for A43G, the Kd was determined as 24.6 nM.

In the case of A43U, the equilibrium dissociation constant (Kd) was determined as 67 nM.

As for C57G, the equilibrium dissociation constant (Kd) worked out at 6.36 nM.

Regarding C57U, the Kd was found to be 5.5 nM.

Turning to C57A, the Kd came out at 13.9 nM.

Take A43G U60C: the dissociation constant Kd is 20.1 nM.

As for G58C, the Kd is 65.3 nM.

Turning to G58A, the equilibrium dissociation constant (Kd) is 9.31 nM.

Consider G58U, for which the equilibrium dissociation constant (Kd) is 9.77 nM.

As for C49G, the dissociation constant Kd is 9.21 nM.

Take C49A: the Kd amounted to 20.6 nM.

For the variant C49U, the Kd was 19.5 nM.

Regarding G65U A67U, the Kd came to 8.45 nM.

For C53U G64A, the dissociation constant (Kd) was determined as 4.84 nM.

G69A: the Kd worked out at 4.82 nM.

G69U: the Kd came to 5.33 nM.

As to G69C, the Kd amounted to 5.52 nM.

For C50A, the Kd worked out at 14.7 nM.

For C50G, the Kd is 6.31 nM.

As to C50U, the Kd came out at 12.2 nM.

On to A59G G64A, for which the Kd was 44.7 nM.

With U41G G48A, the Kd was 7.62 nM.

With A43G G44U, the equilibrium dissociation constant (Kd) turned out to be 5.97 nM.

With C66U, the Kd is 4.61 nM.

For C66G, the Kd amounted to 4.38 nM.

Turning to C66A, the dissociation constant Kd worked out at 4.61 nM.

Take G70U: the Kd amounted to 5.07 nM.

Turning to G70C, the Kd is 4.44 nM.

For G70A, the dissociation constant Kd was 4.46 nM.

As for G45A, the Kd came to 47.8 nM.

On to G45U, for which the equilibrium dissociation constant (Kd) stood at 6.76 nM.

Turning to G45C, the dissociation constant Kd amounted to 39.5 nM.

Take U41G G56U: the dissociation constant Kd worked out at 5.56 nM.

With U41G G56A, the dissociation constant Kd was determined as 5.81 nM.

Take G64A G65U: the dissociation constant Kd worked out at 5.13 nM.

On to G42C, for which the dissociation constant (Kd) stood at 44.2 nM.

As to G42A, the equilibrium dissociation constant (Kd) was found to be 49.4 nM.

In the case of G42U, the dissociation constant (Kd) is 10.5 nM.

For the variant U41G U60C, the Kd came to 9.67 nM.

On to C57U A67G, for which the Kd stood at 4.59 nM.

For U41G G54A, the dissociation constant (Kd) was found to be 18.1 nM.

As for G62U G64U, the Kd turned out to be 5.62 nM.

On to G64C G65U, for which the dissociation constant (Kd) was 5.12 nM.

Take U41G G45A: the Kd amounted to 53.9 nM.

As to U41G G45U, the Kd amounted to 5.07 nM.

A46U A59G: the dissociation constant (Kd) was determined as 60.5 nM.

With G65U C66G, the Kd was 4.98 nM.

Consider A52G C53U, for which the Kd stood at 6.67 nM.

As for U41G G63U, the Kd is 11.8 nM.

In the case of U41G G63A, the dissociation constant Kd was 16.8 nM.

U41G C66U: the Kd came to 4.15 nM.

For the variant A52U G56A, the Kd came out at 99 nM.

Regarding A46G G54A, the equilibrium dissociation constant (Kd) came out at 129 nM.

On to U41G U61A, for which the Kd worked out at 34.9 nM.

Regarding U41G G64U, the dissociation constant (Kd) turned out to be 5.28 nM.

For U41G G64A, the Kd came to 6.38 nM.

Take U41G G64C: the Kd amounted to 7.1 nM.

In the case of U41G C57U, the Kd came to 6.91 nM.

With G48C, the Kd came out at 85.4 nM.

Regarding G48U, the equilibrium dissociation constant (Kd) came to 5.99 nM.

G48A: the equilibrium dissociation constant (Kd) stood at 9.57 nM.

As for U47A G54A, the Kd came to 15.1 nM.

As for G54U G56U, the Kd is 5.48 nM.

For U41G G42A, the Kd amounted to 23.5 nM.

For U41G G42U, the dissociation constant (Kd) was 5.09 nM.

As for C53G, the dissociation constant Kd is 5.16 nM.

On to C53U, for which the equilibrium dissociation constant (Kd) was found to be 3.8 nM.

As for C53A, the Kd came to 4.92 nM.

With G54C, the Kd came to 10.6 nM.

Regarding G54U, the equilibrium dissociation constant (Kd) stood at 6.39 nM.

Take G54A: the dissociation constant Kd stood at 11.8 nM.

As to U47A, the Kd is 10.2 nM.

In the case of U47G, the Kd came to 6.05 nM.

For the variant U47C, the dissociation constant Kd amounted to 9.59 nM.

G62C: the Kd was determined as 48.2 nM.

As for G62U, the Kd is 7.51 nM.

Consider G62A, for which the Kd turned out to be 16.9 nM.

Take C51U A52G: the Kd was found to be 7.06 nM.

As to U41G G55C, the Kd worked out at 6.95 nM.

As for U41G G55U, the Kd was found to be 7.2 nM.

For U41G G55A, the dissociation constant Kd worked out at 7.84 nM.
